Measurements reported in ChEMBL document CHEMBL1124663, “Design, synthesis, antineoplastic activity, and chemical properties of bis(carbamate) derivatives of 4,5-bis(hydroxymethyl)imidazole” (J Med Chem, 1989).

Columns and labels:
Mus musculus [1] = test: Body Weight Difference (BWD) of test animals administered with 400 mg/kg compound is determined on day 5 for P388 tumor cells; assay type: functional
How it was run: (§1)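 P388 leukaemia: about 10^6 cells in ascitic fluid inoculated ip on day 0 (CD2F1 mice). Compound given ip in normal saline as a freshly prepared solution or suspension, once daily on days 1–5. Treated-minus-control body weight difference in g, taken as day 5 minus day 1 weight. Groups of six.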

Mus musculus [2] = test: Ability of 50 mg/kg of compound to kill tumor cells in mice is expressed as the log of the tumor cell population at the onset of treatment minus the log of the tumor cell population at the end of treatment; assay type: functional
Mus musculus [3] = test: Toxicity day evaluation was carried out on day 5 for animal dosed with 50 mg/kg compound; 5/5; assay type: organism-based; set-up: dose 50 mg/kg; conditions: in vivo
Mus musculus [4] = test: Toxicity day evaluation was carried out on day 5 for animal dosed with 100 mg/kg compound; 5/5; assay type: organism-based; set-up: dose 100 mg/kg; conditions: in vivo
Mus musculus [5] = test: Body Weight Difference (BWD) of test animals administered with 100 mg/kg compound is determined on day 5 for P388 tumor cells; assay type: functional; how it was run: as §1
Mus musculus [6] = test: Toxicity day evaluation was carried out on day 5 for animal dosed with 200 mg/kg compound; 5/5; assay type: organism-based; set-up: dose 200 mg/kg; conditions: in vivo
Mus musculus [7] = test: Body Weight Difference (BWD) of test animals administered with 200 mg/kg compound is determined on day 5 for P388 tumor cells; assay type: functional; how it was run: as §1
Mus musculus [8] = test: Ability of 100 mg/kg of compound to kill tumor cells in mice is expressed as the log of the tumor cell population at the onset of treatment minus the log of the tumor cell population at the end of treatment; assay type: functional
Mus musculus [9] = test: Toxicity day evaluation was carried out on day 5 for animal dosed with 400 mg/kg compound; 4/5; assay type: organism-based; set-up: dose 400 mg/kg; conditions: in vivo
Mus musculus [10] = test: Body Weight Difference (BWD) of test animals administered with 50 mg/kg compound is determined on day 5 for P388 tumor cells; assay type: functional; how it was run: as §1
Mus musculus [11] = test: Toxicity day evaluation was carried out on day 5 for animal dosed with 12.5 mg/kg compound. Number of animals in initial test groups were 5; assay type: organism-based; set-up: dose 12.5 mg/kg; conditions: in vivo
Mus musculus [12] = test: Toxicity day evaluation was carried out on day 5 for animal dosed with 100 mg/kg compound. Number of animals in initial test groups were 5; assay type: organism-based; set-up: dose 100 mg/kg; conditions: in vivo
Mus musculus [13] = test: Body Weight Difference (BWD) of test animals with P388 administered with 200 mg/kg compound is determined; assay type: functional; how it was run: as §1
Mus musculus [14] = test: Body Weight Difference (BWD) of test animals with P388 administered with 100 mg/kg compound is determined; assay type: functional; how it was run: as §1
Mus musculus [15] = test: Body Weight Difference (BWD) of test animals with P388 administered with 25 mg/kg compound is determined; assay type: functional; how it was run: as §1
Mus musculus [16] = test: The percent of the median survival time of test mice compared to control mice is determined for mice administered with 12.5 mg/kg compound.; assay type: functional
Mus musculus [17] = test: Body Weight Difference (BWD) of test animals with P388 administered with 50 mg/kg compound is determined; assay type: functional; how it was run: as §1
Mus musculus [18] = test: Toxicity day evaluation was carried out on day 5 for animal dosed with 25 mg/kg compound. Number of animals in initial test groups were 5; assay type: organism-based; set-up: dose 25 mg/kg; conditions: in vivo
Mus musculus [19] = test: Body Weight Difference (BWD) of test animals with P388 administered with 12.5 mg/kg compound is determined; assay type: functional; how it was run: as §1
Mus musculus [20] = test: Toxicity day evaluation was carried out on day 5 for animal dosed with 200 mg/kg compound. Number of animals in initial test groups were 5; assay type: organism-based; set-up: dose 200 mg/kg; conditions: in vivo
Mus musculus [21] = test: Toxicity day evaluation was carried out on day 5 for animal dosed with 50 mg/kg compound. Number of animals in initial test groups were 5; assay type: organism-based; set-up: dose 50 mg/kg; conditions: in vivo
Mus musculus [22] = test: The percent of the median survival time of test mice compared to control mice is determined for mice administered with 25 mg/kg compound; assay type: functional
Mus musculus [23] = test: Toxicity day evaluation was carried out on day 5 for animal dosed with 25 mg/kg compound; 5/5; assay type: organism-based; set-up: dose 25 mg/kg; conditions: in vivo
Mus musculus [24] = test: Toxicity day evaluation was carried out on day 5 for animal dosed with 12.5 mg/kg compound; 5/5; assay type: organism-based; set-up: dose 12.5 mg/kg; conditions: in vivo
Mus musculus [25] = test: The percent of the median survival time of test mice compared to control mice is determined for mice administered with 200 mg/kg compound; assay type: functional
Mus musculus [26] = test: The percent of the median survival time of test mice compared to control mice is determined for mice administered with 12.5 mg/kg compound; assay type: functional
Mus musculus [27] = test: Body Weight Difference (BWD) of test animals administered with 100 mg/kg compound is determined; assay type: functional
Mus musculus [28] = test: The percent of the median survival time of test mice compared to control mice is determined for mice administered with 25 mg/kg compound.; assay type: functional
Mus musculus [29] = test: Toxicity day evaluation was carried out on day 5 for animal dosed with 100 mg/kg compound. Number of animals in initial test groups were 6; assay type: organism-based; set-up: dose 100 mg/kg; conditions: in vivo
Mus musculus [30] = test: Toxicity day evaluation was carried out on day 5 for animal dosed with 400 mg/kg compound. Number of animals in initial test groups were 6; assay type: organism-based; set-up: dose 400 mg/kg; conditions: in vivo
Mus musculus [31] = test: Toxicity day evaluation was carried out on day 5 for animal dosed with 200 mg/kg compound. Number of animals in initial test groups were 6; assay type: organism-based; set-up: dose 200 mg/kg; conditions: in vivo
Mus musculus [32] = test: Toxicity day evaluation was carried out on day 5 for animal dosed with 25 mg/kg compound. Number of animals in initial test groups were 6; assay type: organism-based; set-up: dose 25 mg/kg; conditions: in vivo
Mus musculus [33] = test: Toxicity day evaluation was carried out on day 5 for animal dosed with 50 mg/kg compound. Number of animals in initial test groups were 6; assay type: organism-based; set-up: dose 50 mg/kg; conditions: in vivo
Mus musculus [34] = test: Ability of 50 mg/kg of compound to kill P388 tumor cells in mice is expressed as the log of the tumor cell population at the onset of treatment minus the log of the tumor cell population at the end of treatment.; assay type: functional
How it was run: (§2)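 P388 leukemia, 10^6 cells implanted ip on day 0. Drug given ip daily on days 1-5 as a saline suspension freshly prepared before injection. Log cell kill is computed from survival, with % T/C taken as median survival time of treated versus control mice.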

Mus musculus [35] = test: Ability of 25 mg/kg of compound to kill P388 tumor cells in mice is expressed as the log of the tumor cell population at the onset of treatment minus the log of the tumor cell population at the end of treatment.; assay type: functional; how it was run: as §2
Mus musculus [36] = test: Body Weight Difference (BWD) of test animals with P388 administered with 400 mg/kg compound is determined; assay type: functional; how it was run: as §1
Mus musculus [37] = test: Toxicity day evaluation was carried out on day 5 for animal dosed with 12.5 mg/kg compound; 6/6; assay type: organism-based; set-up: dose 12.5 mg/kg; conditions: in vivo
Mus musculus [38] = test: Ability of 25 mg/kg of compound to kill tumor cells in mice is expressed as the log of the tumor cell population at the onset of treatment minus the log of the tumor cell population at the end of treatment; assay type: functional
Mus musculus [39] = test: Toxicity day evaluation was carried out on day 5 for animal dosed with 50 mg/kg compound; 6/6; assay type: organism-based; set-up: dose 50 mg/kg; conditions: in vivo
Mus musculus [40] = test: The percent of the median survival time of test mice compared to control mice is determined for mice administered with 400 mg/kg compound; assay type: functional
Mus musculus [41] = test: Toxicity day evaluation was carried out on day 5 for animal dosed with 100 mg/kg compound; 6/6; assay type: organism-based; set-up: dose 100 mg/kg; conditions: in vivo
Mus musculus [42] = test: The percent of the median survival time of test mice compared to control mice is determined for mice administered with 50 mg/kg compound; assay type: functional
Mus musculus [43] = test: The percent of the median survival time of test mice compared to control mice is determined for mice administered with 100 mg/kg compound; assay type: functional
Mus musculus [44] = test: Body Weight Difference (BWD) of test animals administered with 12.5 mg/kg compound is determined on day 5 for P388 tumor cells; assay type: functional; how it was run: as §1
Mus musculus [45] = test: Toxicity day evaluation was carried out on day 5 for animal dosed with 200 mg/kg compound; 5/6; assay type: organism-based; set-up: dose 200 mg/kg; conditions: in vivo
Mus musculus [46] = test: Toxicity day evaluation was carried out on day 5 for animal dosed with 400 mg/kg compound; 6/6; assay type: organism-based; set-up: dose 400 mg/kg; conditions: in vivo
Mus musculus [47] = test: Ability of 200 mg/kg of compound to kill tumor cells in mice is expressed as the log of the tumor cell population at the onset of treatment minus the log of the tumor cell population at the end of treatment; assay type: functional
Mus musculus [48] = test: Toxicity day evaluation was carried out on day 5 for animal dosed with 25 mg/kg compound; 6/6; assay type: organism-based; set-up: dose 25 mg/kg; conditions: in vivo
Mus musculus [49] = test: Body Weight Difference (BWD) of test animals administered with 25 mg/kg compound is determined on day 5 for P388 tumor cells; assay type: functional; how it was run: as §1

CNC(=O)OCc1nc(SC)n(-c2ccccc2)c1COC(=O)NC
BWD (Mus musculus [1]): -5.2 g
KE (Mus musculus [2]): 0.6
Survivors / animals tested (Mus musculus [3]): 5
Survivors / animals tested (Mus musculus [4]): 5
BWD (Mus musculus [5]): -1.6 g
Survivors / animals tested (Mus musculus [6]): 5
BWD (Mus musculus [7]): -3 g
KE (Mus musculus [8]): 0.17
Survivors / animals tested (Mus musculus [9]): 4
BWD (Mus musculus [10]): -1.4 g

CNC(=O)OCc1nc(-c2ccccc2)n(C)c1COC(=O)NC
Survivors / animals tested (Mus musculus [11]): 5
Survivors / animals tested (Mus musculus [12]): 5
BWD (Mus musculus [13]): -2.2 g
BWD (Mus musculus [14]): -1 g
BWD (Mus musculus [15]): 0 g
T/C (Mus musculus [16]): 98%
BWD (Mus musculus [17]): -0.8 g
Survivors / animals tested (Mus musculus [18]): 5
BWD (Mus musculus [19]): -0.2 g
Survivors / animals tested (Mus musculus [20]): 5
Survivors / animals tested (Mus musculus [21]): 5

CNC(=O)OCc1ncn(-c2ccccc2)c1COC(=O)NC
T/C (Mus musculus [22]): 95%
Survivors / animals tested (Mus musculus [3]): 5
BWD (Mus musculus [13]): -1.2 g
BWD (Mus musculus [14]): -0.4 g
BWD (Mus musculus [15]): 0.2 g
BWD (Mus musculus [17]): -0.8 g
Survivors / animals tested (Mus musculus [23]): 5
Survivors / animals tested (Mus musculus [4]): 5
Survivors / animals tested (Mus musculus [24]): 5
T/C (Mus musculus [25]): 99%
T/C (Mus musculus [26]): 99%
Survivors / animals tested (Mus musculus [6]): 5
BWD (Mus musculus [19]): -0.4 g

COc1nc(COC(=O)NC(C)C)c(COC(=O)NC(C)C)n1C
BWD (Mus musculus [27]): -2.1 g
T/C (Mus musculus [28]): 130%
BWD (Mus musculus [13]): -2.6 g
BWD (Mus musculus [15]): -0.1 g
Survivors / animals tested (Mus musculus [29]): 6
BWD (Mus musculus [17]): -1 g
Survivors / animals tested (Mus musculus [30]): 6
Survivors / animals tested (Mus musculus [31]): 6
Survivors / animals tested (Mus musculus [32]): 6
Survivors / animals tested (Mus musculus [33]): 6
KE (Mus musculus [34]): 0.54
KE (Mus musculus [35]): -0.6
BWD (Mus musculus [36]): -4.2 g

CSc1nc(COC(=O)NC(C)C)c(COC(=O)NC(C)C)n1-c1ccccc1
Survivors / animals tested (Mus musculus [37]): 6
KE (Mus musculus [38]): -1.55
BWD (Mus musculus [1]): -4.8 g
Survivors / animals tested (Mus musculus [39]): 6
T/C (Mus musculus [40]): 100%
Survivors / animals tested (Mus musculus [41]): 6
T/C (Mus musculus [42]): 95%
T/C (Mus musculus [43]): 97%
BWD (Mus musculus [44]): -0.2 g
Survivors / animals tested (Mus musculus [45]): 5
BWD (Mus musculus [5]): -2 g
T/C (Mus musculus [25]): 90%
Survivors / animals tested (Mus musculus [46]): 6
KE (Mus musculus [47]): -1.64
Survivors / animals tested (Mus musculus [48]): 6
BWD (Mus musculus [7]): -2.8 g
BWD (Mus musculus [49]): 0.6 g
BWD (Mus musculus [10]): 0.3 g
